Drawing on ChEMBL document CHEMBL1944534, “New heterocyclic compounds from 1,2,4-triazole and 1,3,4-thiadiazole class bearing diphenylsulfone moieties. Synthesis, characterization and antimicrobial activity evaluation” (2012), this text covers MIC for 14 molecules.

≈ marks a conversion by molar mass, not a printed value.

Holding throughout (format): functional
In one test the test system is Enterobacter cloacae. The experiment in a line: Antibacterial activity against Enterobacter cloacae ATCC 49141 after 20 hrs by broth microdilution method. To be noted: ATCC 49141, 20 h. The gist of the method:
(§1)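 MIC by two-fold dilution series (1/2 to 1/1024) of a 2048 µg/mL DMSO stock in cation-adjusted Müller-Hinton broth. Inoculum from colonies of 24 h Columbia blood agar culture, adjusted to 0.5 McFarland, diluted to 1 × 10^6 CFU/mL and added 1:1 to compound broth. Incubated 37 °C, 20 h. MIC is the lowest concentration with no turbidity or growth button, read by eye. Run in duplicate.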

Another test has as its system Acinetobacter baumannii. Kind of test: Antibacterial activity against Acinetobacter baumannii ATCC 19606 after 20 hrs by broth microdilution method. Particulars: ATCC 19606 = CIP 70.34 = JCM 6841, 20 h. The gist of the method: as §1
For another test, the system named is Candida albicans. Kind of test: Antifungal activity against Candida albicans ATCC 90028 after 24 hrs by broth microdilution method. To be noted: ATCC 90028, 24 h. The gist of the method:
(§2)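 Two-fold dilutions (1/2 to 1/1024) of a 2048 µg/mL DMSO stock made in Sabouraud broth. Yeast inoculum from colonies of 24 h Sabouraud dextrose agar culture, 0.5 McFarland, diluted in sterile water to 10^5 CFU/mL and added in equal volume to broth. Incubated 37 °C, 24 h (C. albicans) or 48 h (C. parapsilosis). MIC read by eye as lowest concentration without turbidity or growth button. Run in duplicate.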

The subject of another test is Bacillus cereus. Kind of test: Antibacterial activity against Bacillus cereus ATCC 13061 after 20 hrs by broth microdilution method. To be noted: ATCC 13061, 20 h. A digest of the protocol: as §1
Another test has as its system Pseudomonas aeruginosa. Kind of test: Antibacterial activity against Pseudomonas aeruginosa ATCC 27853 after 20 hrs by broth microdilution method. Particulars: ATCC 27853, 20 h. The gist of the method: as §1
A further test relates to Escherichia coli. Kind of test: Antibacterial activity against Escherichia coli ATCC 25922 after 20 hrs by broth microdilution method. To be noted: ATCC 25922, 20 h. A digest of the protocol: as §1
Another test deals with Staphylococcus aureus. Kind of test: Antibacterial activity against Staphylococcus aureus ATCC 25923 after 20 hrs by broth microdilution method. To be noted: ATCC 25923, 20 h. The gist of the method: as §1
The test system of the next test is Candida parapsilosis. The experiment in a line: Antifungal activity against Candida parapsilosis ATCC 22019 after 48 hrs by broth microdilution method. To be noted: Lodderomyces parapsilosis, ATCC 22019, 48 h. A digest of the protocol:
as §2

Regarding `O=C(NNC(=S)Nc1ccc(OC(F)(F)F)cc1)c1ccc(S(=O)(=O)c2ccccc2)cc1`, the MIC against Enterobacter cloacae was 128 µg/mL (≈ 258 µM); in the test with Acinetobacter baumannii, 64 µg/mL (≈ 129 µM); against Candida albicans, 64 µg/mL (≈ 129 µM); against Bacillus cereus, 32 µg/mL (≈ 64.6 µM); in the test on Pseudomonas aeruginosa it was 64 µg/mL (≈ 129 µM); with Escherichia coli it was 128 µg/mL (≈ 258 µM). The figures for the MIC in the test on Staphylococcus aureus and in the test with Candida parapsilosis were 256 µg/mL (≈ 517 µM) and 64 µg/mL (≈ 129 µM), respectively.
Turning to `O=C(NNC(=S)Nc1ccc(OC(F)(F)F)cc1)c1ccc(S(=O)(=O)c2ccc(Br)cc2)cc1`, the MIC against Enterobacter cloacae worked out at 128 µg/mL (≈ 223 µM); against Acinetobacter baumannii it was 64 µg/mL (≈ 111 µM); with Candida albicans, 64 µg/mL (≈ 111 µM); against Bacillus cereus, 32 µg/mL (≈ 55.7 µM); in the test with Pseudomonas aeruginosa, 64 µg/mL (≈ 111 µM); in the test with Escherichia coli, 128 µg/mL (≈ 223 µM). In addition, the MIC turned out to be 512 µg/mL (≈ 891 µM) with Staphylococcus aureus and 64 µg/mL (≈ 111 µM) against Candida parapsilosis.
Take `COc1cc(NC(=S)NNC(=O)c2ccc(S(=O)(=O)c3ccccc3)cc2)cc(OC)c1OC`: the MIC in the test on Enterobacter cloacae came to 128 µg/mL (≈ 255 µM); in the test on Acinetobacter baumannii it was 32 µg/mL (≈ 63.8 µM); in the test with Candida albicans it was 64 µg/mL (≈ 128 µM); against Bacillus cereus it was 16 µg/mL (≈ 31.9 µM); against Pseudomonas aeruginosa it was 64 µg/mL (≈ 128 µM); in the test on Escherichia coli, 128 µg/mL (≈ 255 µM). For the same molecule, the MIC in the test on Staphylococcus aureus was found to be 128 µg/mL (≈ 255 µM); in the test on Candida parapsilosis, 64 µg/mL (≈ 128 µM).
Take `COc1cc(NC(=S)NNC(=O)c2ccc(S(=O)(=O)c3ccc(Br)cc3)cc2)cc(OC)c1OC`: the MIC was found to be 128 µg/mL (≈ 221 µM) in the test on Enterobacter cloacae; 32 µg/mL (≈ 55.1 µM) against Acinetobacter baumannii; 64 µg/mL (≈ 110 µM) against Candida albicans; 16 µg/mL (≈ 27.6 µM) with Bacillus cereus; 64 µg/mL (≈ 110 µM) with Pseudomonas aeruginosa; 128 µg/mL (≈ 221 µM) with Escherichia coli. The minimal inhibitory concentration (MIC) stood at 128 µg/mL (≈ 221 µM) against Staphylococcus aureus and 64 µg/mL (≈ 110 µM) against Candida parapsilosis.
Regarding `O=S(=O)(c1ccccc1)c1ccc(-c2n[nH]c(=S)n2-c2ccc(OC(F)(F)F)cc2)cc1`, the MIC in the test on Enterobacter cloacae was determined as 128 µg/mL (≈ 268 µM); against Acinetobacter baumannii, 32 µg/mL (≈ 67 µM); against Candida albicans, 128 µg/mL (≈ 268 µM); against Bacillus cereus, 32 µg/mL (≈ 67 µM); in the test on Pseudomonas aeruginosa it was 64 µg/mL (≈ 134 µM); in the test on Escherichia coli, 128 µg/mL (≈ 268 µM). Moreover, the MIC against Staphylococcus aureus is 256 µg/mL (≈ 536 µM); in the test on Candida parapsilosis it was 64 µg/mL (≈ 134 µM).
Consider `O=S(=O)(c1ccc(Br)cc1)c1ccc(-c2n[nH]c(=S)n2-c2ccc(OC(F)(F)F)cc2)cc1`, for which the MIC was 256 µg/mL (≈ 460 µM) in the test with Enterobacter cloacae; 32 µg/mL (≈ 57.5 µM) in the test on Acinetobacter baumannii; 128 µg/mL (≈ 230 µM) in the test with Candida albicans; 32 µg/mL (≈ 57.5 µM) in the test on Bacillus cereus; 64 µg/mL (≈ 115 µM) in the test with Pseudomonas aeruginosa; 256 µg/mL (≈ 460 µM) with Escherichia coli. The MIC with Staphylococcus aureus is 512 µg/mL (≈ 920 µM); in the test with Candida parapsilosis, 64 µg/mL (≈ 115 µM).
Consider `COc1cc(-n2c(-c3ccc(S(=O)(=O)c4ccccc4)cc3)n[nH]c2=S)cc(OC)c1OC`, for which the MIC in the test on Enterobacter cloacae stood at 128 µg/mL (≈ 265 µM); in the test on Acinetobacter baumannii, 32 µg/mL (≈ 66.2 µM); in the test with Candida albicans, 64 µg/mL (≈ 132 µM); against Bacillus cereus it was 16 µg/mL (≈ 33.1 µM); against Pseudomonas aeruginosa it was 64 µg/mL (≈ 132 µM); in the test on Escherichia coli it was 128 µg/mL (≈ 265 µM). For the same molecule, the values for the minimal inhibitory concentration (MIC) in the test on Staphylococcus aureus and in the test with Candida parapsilosis were 128 µg/mL (≈ 265 µM) and 32 µg/mL (≈ 66.2 µM), respectively.
Take `COc1cc(-n2c(-c3ccc(S(=O)(=O)c4ccc(Br)cc4)cc3)n[nH]c2=S)cc(OC)c1OC`: the MIC against Enterobacter cloacae came to 128 µg/mL (≈ 228 µM); with Acinetobacter baumannii, 32 µg/mL (≈ 56.9 µM); with Candida albicans it was 64 µg/mL (≈ 114 µM); in the test on Bacillus cereus it was 8 µg/mL (≈ 14.2 µM); with Pseudomonas aeruginosa, 64 µg/mL (≈ 114 µM); with Escherichia coli, 128 µg/mL (≈ 228 µM). The values for the MIC in the test on Staphylococcus aureus and with Candida parapsilosis were 128 µg/mL (≈ 228 µM) and 16 µg/mL (≈ 28.4 µM), respectively.
Consider `O=S(=O)(c1ccccc1)c1ccc(-c2nnc(Nc3ccc(OC(F)(F)F)cc3)s2)cc1`, for which the MIC against Enterobacter cloacae was 128 µg/mL (≈ 268 µM); in the test with Acinetobacter baumannii it was 32 µg/mL (≈ 67 µM); with Candida albicans it was 64 µg/mL (≈ 134 µM); in the test on Bacillus cereus, 32 µg/mL (≈ 67 µM); with Pseudomonas aeruginosa, 64 µg/mL (≈ 134 µM); in the test with Escherichia coli, 128 µg/mL (≈ 268 µM). Also, the MIC against Staphylococcus aureus is 512 µg/mL (≈ 1070 µM); against Candida parapsilosis it was 64 µg/mL (≈ 134 µM).
As to `O=S(=O)(c1ccc(Br)cc1)c1ccc(-c2nnc(Nc3ccc(OC(F)(F)F)cc3)s2)cc1`, the MIC stood at 128 µg/mL (≈ 230 µM) in the test with Enterobacter cloacae; 32 µg/mL (≈ 57.5 µM) in the test on Acinetobacter baumannii; 128 µg/mL (≈ 230 µM) with Candida albicans; 32 µg/mL (≈ 57.5 µM) in the test with Bacillus cereus; 64 µg/mL (≈ 115 µM) in the test with Pseudomonas aeruginosa; 128 µg/mL (≈ 230 µM) in the test with Escherichia coli. For the same molecule, the MIC came to 512 µg/mL (≈ 920 µM) in the test with Staphylococcus aureus and 64 µg/mL (≈ 115 µM) with Candida parapsilosis.
Regarding `COc1cc(Nc2nnc(-c3ccc(S(=O)(=O)c4ccccc4)cc3)s2)cc(OC)c1OC`, the MIC with Enterobacter cloacae stood at 128 µg/mL (≈ 265 µM); in the test on Acinetobacter baumannii, 32 µg/mL (≈ 66.2 µM); against Candida albicans, 64 µg/mL (≈ 132 µM); against Bacillus cereus it was 16 µg/mL (≈ 33.1 µM); with Pseudomonas aeruginosa it was 64 µg/mL (≈ 132 µM); against Escherichia coli it was 128 µg/mL (≈ 265 µM). Besides, the values for the MIC against Staphylococcus aureus and with Candida parapsilosis were 512 µg/mL (≈ 1060 µM) and 64 µg/mL (≈ 132 µM), respectively.
On to `COc1cc(Nc2nnc(-c3ccc(S(=O)(=O)c4ccc(Br)cc4)cc3)s2)cc(OC)c1OC`, for which the MIC worked out at 128 µg/mL (≈ 228 µM) in the test on Enterobacter cloacae; 32 µg/mL (≈ 56.9 µM) in the test on Acinetobacter baumannii; 64 µg/mL (≈ 114 µM) against Candida albicans; 16 µg/mL (≈ 28.4 µM) against Bacillus cereus; 64 µg/mL (≈ 114 µM) against Pseudomonas aeruginosa; 64 µg/mL (≈ 114 µM) against Escherichia coli. The MIC in the test on Staphylococcus aureus turned out to be 512 µg/mL (≈ 910 µM); in the test with Candida parapsilosis, 64 µg/mL (≈ 114 µM).
Regarding `NCC[C@H](O)C(=O)N[C@@H]1C[C@H](N)[C@@H](O[C@H]2O[C@H](CN)[C@@H](O)[C@H](O)[C@H]2O)[C@H](O)[C@H]1O[C@H]1O[C@H](CO)[C@@H](O)[C@H](N)[C@H]1O` [AMIKACIN], the MIC against Pseudomonas aeruginosa, with Escherichia coli and in the test with Staphylococcus aureus was 2 µg/mL (≈ 3.42 µM) throughout.
`OC(Cn1cncn1)(Cn1cncn1)c1ccc(F)cc1F` [FLUCONAZOLE] registered an MIC against Candida parapsilosis of 2 µg/mL (≈ 6.53 µM).
